Source: PubChem BioAssay
Only some compounds are listed: those with a hit (about 1.9% of all), similar ones and a draw of the others.
CHRM4 antagonist: human M4 muscarinic receptor antagonists, primary screen, CHO cells, Fluo-8 calcium fluorescence | inhibition, % at 3 µM | 360,000 tested, 0.73% active | CHO-hM4 cells, ACh EC80;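 active means inhibition above its plate's cutoff, the mean inhibition of sample wells plus 3 SD, cut at about 27% in these data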;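 further: 0% = acetylcholine EC80 with DMSO and 100% = DMSO without agonist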
Target sequence (P08173 whole entry, looked up): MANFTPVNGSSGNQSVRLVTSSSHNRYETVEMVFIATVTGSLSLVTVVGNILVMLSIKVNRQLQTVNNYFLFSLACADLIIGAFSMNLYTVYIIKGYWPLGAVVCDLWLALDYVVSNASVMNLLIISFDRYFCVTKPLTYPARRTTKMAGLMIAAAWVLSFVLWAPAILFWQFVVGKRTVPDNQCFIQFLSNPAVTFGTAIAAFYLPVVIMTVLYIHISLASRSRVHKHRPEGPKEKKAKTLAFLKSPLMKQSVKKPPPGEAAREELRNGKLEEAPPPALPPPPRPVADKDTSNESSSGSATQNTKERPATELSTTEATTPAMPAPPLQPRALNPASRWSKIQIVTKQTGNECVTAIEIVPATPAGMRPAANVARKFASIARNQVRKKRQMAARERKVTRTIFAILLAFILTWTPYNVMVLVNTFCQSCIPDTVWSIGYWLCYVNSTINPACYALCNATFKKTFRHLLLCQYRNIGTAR
M5 antag: human M5 muscarinic receptor antagonists, primary screen, CHO cells, Fluo-8 calcium fluorescence. Muscarinic acetylcholine receptor M5 (Homo sapiens), P08912. CHO-hM5 cells, ACh EC80. inhibition, % at 3 µM. 360,000 tested, 0.59% active;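 active means inhibition above a per-plate cutoff, the mean of that plate's test compounds plus 3 SD, cut at about 27% in these data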;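 further: 0% = acetylcholine EC80 with DMSO and 100% = DMSO without agonist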
CHRM5 PAM: human M5 muscarinic receptor positive allosteric modulators, primary screen, CHO-K1 cells, Fluo-8 calcium fluorescence; activation, % at 3 µM; CHO-K1 hM5, ACh EC20 PAM; 0% = ACh EC20, 100% = ACh EC100; 360,000 tested, 0.3% active;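 active means activation above the run cutoff, the mean activation of all test compounds plus 3 SD, cut at about 18% in these data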
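Assay system: CHO-K1 hM5 cells / Incubation: Fluo-8 loading 80 min at 37 °C plus 30 min room temperature / Technique: Fluo-8 calcium dye fluorescence, kinetic read / Repeats: single replicate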
CHRM5 agonist: human M5 muscarinic receptor agonists, primary screen, CHO-K1 cells, Fluo-8 calcium fluorescence | CHO-K1 hM5 cells; 0% DMSO wells, 100% maximal acetylcholine response | 360,000 tested, 0.19% active | Muscarinic acetylcholine receptor M5 (Homo sapiens), P08912 | activation, % at 3 µM;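 active means activation above the run's mean over test compounds plus 3 SD, cut at about 23% in these data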;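 further: signal is peak over basal fluorescence ratio across the kinetic read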
M4 ag: human M4 muscarinic receptor agonists, primary screen, CHO-K1 cells, Fluo-8 calcium fluorescence; Muscarinic acetylcholine receptor M4 (Homo sapiens), P08173; CHO-K1 hM4/Gqi5; vehicle 0%, full acetylcholine response 100%; activation, % at 3 µM; 360,000 tested, 0.14% active; AID 624127, 2012;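 active means activation above the run mean over all test wells plus 3 SD, cut at about 32% in these data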;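 further: peak over basal fluorescence ratio per well then scaled between controls; 0% = DMSO wells and 100% = acetylcholine at EC100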
M4 PAM: human M4 muscarinic receptor positive allosteric modulators, primary screen, CHO-K1 cells, Fluo-8 calcium fluorescence; 360,000 tested, 0.4% active; Muscarinic acetylcholine receptor M4 (Homo sapiens), P08173; activation, % at 3 µM; CHO-K1 hM4/Gqi5, ACh EC20; 0% = ACh EC20, 100% = maximal ACh; AID 624126, 2012;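 active means activation above its plate's cutoff, the mean activation of sample wells plus 3 SD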
An asterisk follows results filed as active.

SMILES	CHRM4 antagonist	M5 antag	CHRM5 PAM	CHRM5 agonist	M4 ag	M4 PAM
CCC1(c2ccc(F)cc2)NC(=O)N(CC(=O)N2c3ccccc3NC(=O)CC2C)C1=O (stereo not drawn)	-7	-2	2	0	1	7
Cc1ccccc1C(=O)NNC(=S)NC(=O)c1cccs1	9	15	-11	15	39*	-13
CCCCCc1nc2sc3c(c2c(=O)n1NC(=O)c1ccc([N+](=O)[O-])cc1)CC(C)(C)OC3	3	34*	-16	0	9	-13
Cc1cccc(C2(c3cccc(C)c3)CC2C(=O)Nc2ccc([N+](=O)[O-])cc2O)c1 (stereo not drawn)	27*	33*	-21	2	7	-13
N#Cc1cc(C(=O)c2cc(F)ccc2O)cn(-c2nccs2)c1=O	20	29*	-23	62*	96*	-43
NC(=S)NNC(=O)C12CC3CC(CC(C3)C1)C2	10	5	1	6	42*	-9
CCCN(CC(=O)Nc1ccccc1C)C(=O)C1CCN(C(=O)Nc2ccccc2)CC1	-19	11	-7	0	2	21*
NC(=O)c1cccc2c(=O)oc3ccccc3c12	-5	-10	19*	-2	1	6
COC(=O)c1cccc(NC(=O)Nc2ccc(Cl)cc2)c1	2	17	-26	3	17	-9
CN(C)CCCN1c2ccccc2Sc2ccc3ccccc3c21	27*	55*	-44	-12	12	-12
Cc1ccc(S(=O)(=O)N2[C@@H](CO)CO[C@H]2CC(=O)c2ccccc2)cc1	-1	7	-7	2	3	0
CS(=O)(=O)c1ccc(Cl)c(NC(=O)COC(=O)c2ccc(F)cc2Cl)c1	2	-4	18*	5	0	5
CCCn1cc(CN2CCCC(C(=O)c3cccc(OC(C)C)c3)C2)c(C)n1 (stereo not drawn)	6	15	-6	-9	3	-10
CCOC(=O)C(=O)c1cn(C2OCC(OC(C)=O)C(OC(C)=O)C2OC(C)=O)c2ccccc12 (stereo not drawn)	-4	-6	4	-1	2	22*
CC1(C)CC(N2CCN(CCO)CC2)=CC(=S)N1	-14	-3	0	0	0	-1
CCc1cc(=O)oc2cc(OCC(=O)N(CC)CC)c(Cl)cc12	-5	-5	-4	0	1	5
CCOC(=O)C(C(=O)OCC)c1cc(Br)c2noc3c2c1C(=O)c1ccccc1-3	54*	33*	3	6	8	-6
CCN(C(=O)COC(=O)c1cccnc1SC)c1c(N)n(Cc2ccccc2)c(=O)[nH]c1=O	9	8	-7	1	1	7
C/C(=N\NC(=O)c1cccc(C)c1)c1ccc(N2CCOCC2)cc1	-20	-10	19*	-2	3	3
COC(=O)CCCCC1SCC2NC(=O)NC21 (stereo not drawn)	-8	-2	23*	-2	1	5
S=C1NC[C@H](Cc2ccccc2)N1CC1CCN(CCCCc2ccccc2)CC1	28*	23	-15	-3	3	-15
CCOC(=O)c1c(-c2ccc(C)o2)csc1NC(=O)CSc1nnc(C)s1	12	0	-7	4	16	-12
CC(C(=O)Nc1ccncc1)(c1ccccc1)c1ccccc1	-6	-2	-1	-7	-1	-4
CN1CCc2cc3c(c4c2[C@H]1[C@H](O)c1ccccc1-4)OCO3	5	-2	2	-12	-1	1
CSc1ccccc1NC(=O)CN1CCCCC1C (stereo not drawn)	10	35*	-17	-7	-1	-1
SMILES	CHRM4 antagonist	M5 antag	CHRM5 PAM	CHRM5 agonist	M4 ag	M4 PAM
NC(=O)c1ccsc1NC(=O)COC(=O)c1ccc(Cl)cc1	11	15	-28	7	26	-11
O=C(CNc1cccc(S(=O)(=O)N2CCCC2)c1)Nc1ccc(F)c(F)c1	-17	10	-10	6	14	20*
C/C(=N\NC(=O)CSc1nc2ccccc2s1)c1ccco1	2	8	21*	1	1	5
O=C(Nc1ccccc1)Nc1ccc2ccccc2c1	2	33*	-33	3	16	-21
COc1ccc(NC(=O)c2c(NC(=O)CCC(=O)O)sc(-c3ccccc3)c2C)cc1	8	4	-5	-2	0	-4
Cc1ccc(C)c(S(=O)(=O)NCc2ccc(C(=O)N3CCN(C)CC3)cc2)c1	-12	-7	14	3	1	20*
O=C(CNC(=O)c1nc[nH]c1C(=O)NCC(=O)OCc1ccccc1)OCc1ccccc1	17	21	-26	6	22	-8
CCOC(=O)C1=C(CC)Nc2ccccc2N/C1=N\S(=O)(=O)c1cc(Br)ccc1Br	15	65*	-16	2	29	-17
NC(=Nc1ccccc1)Nc1ccccc1	60*	1	-23	41*	124*	-19
Cc1ccccc1OCCCN1C(=O)C(=O)c2cccc(C)c21	-4	1	-3	26*	18	-8
OC(c1ccc(F)c(F)c1)c1nc(-c2ccccc2)cs1 (stereo not drawn)	-1	-1	-2	0	1	2
Cc1cc(C)cc(N(CCC(=O)Nc2nnc(C3CC3)s2)S(=O)(=O)c2ccc(Cl)cc2)c1	1	4	2	1	0	21*
Cc1cc(C)n(-c2ccc(C(=O)Nc3cccc(S(=O)(=O)N(C)C)c3)cc2)n1	7	19	-18	4	19	-13
COc1ccc(CCn2c(=O)[nH]c3cc(C(=O)NCCN4CCOCC4)ccc3c2=O)cc1OC	21	-6	12	-1	4	29*
